B1: tRNA (parent)
chain: GUUCCGUUGGCGUAAUGGUAACGCGUCUCCCUCCUAAGGAGAAGACUGCGGGUUCGAGUCCCGUACGGAACG

Variants at the floor of the assay were thinned out.

In this data set the parent is B1. Kind of data set: yeast fitness relative to wild type (ratio to wild type); higher = fitter; tRNA-Arg(CCU), competitive growth, 37 C, YPD. A digest of the protocol:
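The tRNA-Arg(CCU) gene variants were made by chemical synthesis with a 3% per-site mutation rate at 69 sites and inserted at the native genomic locus of Saccharomyces cerevisiae. After pooling, the strains were competed in YPD at 37°C for 24 hours in six parallel replicates. Gene amplicons from the start population and each end population were read by 100-nucleotide paired-end sequencing, and Darwinian fitness relative to wild type was taken from genotype frequency changes. Genotypes needed ≥ 100 starting reads, and estimates < 0.5 were set to 0.5.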
GGUCCGUUGGCGUAAUGGUAACGCGUCUCCCUCCUAAGGAGAAGCCUGCGGGUUCGAGUCCCGUACGGAACG: the yeast fitness is 0.766.
As for GGUCCGUUGGCGUAAUGGUAAAGCAUCUCCCUCCUAAGGAGAAGACUGCGGGUUCAAGUCCCGUACGGAACG, the yeast fitness was not above 0.5.
The figure for GGUCCGUUGGCGUAAUGGUAACGCGUGUCCCUUCUAAGGAGAAGACUGCGGGUUCGAGUCCCGUACGGAACG is 0.644; for GGUCCGUUGGCGUAAUGGUAACGCGUCUGCCUCCUAAGGAGAAGACUGGGGGUUCGAGUCCCGUACGGAACG it is not above 0.5.
Then GGUCCGUUGGCGUAAUGGUAACGCGUCUCCCUUGUAAGGAGAAGACUGCGGGUUCGAGACCCGUACGGAACG, with not above 0.5; and GGUCCGUUGGCGUAAUGGUAACGCGUCUCCCUCCUAAGGAGAAGACUGCGGGUUUGAGUCCGGUAAGGAACG, with 0.577; and GGUCCGUUCGCGUAAUGGUAACGCGUCUCCCUCCUAAGGAGAAGACUGCGGGUUCGAGUCCCGUACGGAGCG, with 0.585.
The figure for GGUCCGUUGGGGUAAUGGUUACGGGUCUCCCUCCUAAGGAGAAGACUGCGGGUUCGAGUCCCGUACGGAACG is 0.534.
Regarding GGUCCGUUGGCGUAAUGGUAACGCGUCUCCCUUGUAAGGAGAAGACUGCGGGUUCGAGUCCCGUACGGUACG, the yeast fitness is not above 0.5.
As for GGUCCGUUGGCGUAAUGGUAACGCGUCUCGCUCCUAAGGAGAAGACUGCGGGUUCGAGUCUCGUACGAAACG, the yeast fitness was determined as 0.531.
Regarding GGUCCGUUGACGUAUUGGUACCGCCUCUCCCUCCUAAGGAGAAGACUGCGGGUUCGAGUCCCGUACGGAACG, the yeast fitness is not above 0.5.
Then GGUUCGUUGGCGUAAUGGUAACGCGUCUCCCUCCUAAGGAGAAGACUGCGGCUUCGAGUCCCGUACGGAACG, with 0.516; and GGUCCGUUGGGGUAAUGGUAACGCGUCUCCCUCCUAACGAGAAAACUGCGGGUUCGAGUCCUGCACGGAACG, with not above 0.5; and GGUCCGUUGGCGUAAUGGUAACGCGUCUCCGUCCUAAGGAGAAGACUGCGGGUUCGUGUCCCGUGCGGAACG, with not above 0.5.
Then GGUCGGUUGGCGUAAUGGUAACGCGUCUCCCUCGUAAGGAGAAGACUGGGGGUUCGAGUCCCGUACGGAACG, with 0.505; and GGUCCGUUGACGUAAUGGUAACGCGUCUCCCUCCUAAGGAGAAGACUGCGGGUUCGAGUCCCGUACGGAACG, with 0.697; and GGUCCGUUGCCGUAAUGGUAACGCGUCUCCCUCCUAAGGAGAAGUUCGCGGGUUCGAGUCCCGCACGGAACG, with not above 0.5.
As to GGUCCGUUGGCGUAAUGGUAACGCGUCUCCAUCCUAAGGAGAAGACUGCGGGUUCUAGUCCCGUACAGAACG, the yeast fitness is not above 0.5.
Then GGUCCGUUGGCGUAAUGGUAACGCGUUUCCCUCCUAAGGAGAAGCCUGCGGGUUCGAGUCCCGUACGGAACG, with 0.657; and GGUCCGUUGGCGUAAUGGUAACGCGUCUCCCUCCUAAGGAGAAGACUGCGGGUUCGAGUCCGGUACAGAACG, with 0.526; and GGUACGUUGGCGUAAUGGUAAUGCGUCGCCCUCCUAAGGAGUAGACUGCGGGUUCGAGUCUCGUACGGAACG, with not above 0.5.
As for GGUCCGUUGGCGUAAUGGUAACGCGUCUCCCUCCUAAGGAGAAGACUGCGGGUUCGAGUACCGUAGGGAACG, the yeast fitness was determined as 0.989.
Then GGUCCGUUGGCGUAAUGGUAACGCGUCUUCCUCCUAAGGAGAAGACUGCGGGUCCGGGCCCCGUACGGAACG, with not above 0.5.
For GGUUCGUUGGCGUAAUGGUAACGCGUCUCCCUCCUAAGGAGAAGACUGCGGGUUCGAGUCACGUUCGGCACG, the yeast fitness was not above 0.5.
Then GGUCCGUUGGCGUAAUGGUAACGCGUAUCCCUCCUAAGGAGAAGACUGCGGGUUCGAGUCCCGUACUGAACG, with not above 0.5.
The figure for GGUCCGUUGGCGUAAUGGUAACGCGUCUCUCUCCUAAGGAGAAGACUGCGGGUUCGAGCCCCGUACGGAACG is not above 0.5; for GGUACGUUGGCGUAAUGGUAAUGCGUCGCCCUCCUAAGGAGUAGACUGAGGGUUCGAGUCCCGUACGGAACG it is not above 0.5.
On to GGUCCGUUCGCAUAAUGGUAACGCGUCUCCCCCCUAAGGAGCAGAAUGCGGGUUCGAGUCCCGUUCGGAACG, for which the yeast fitness is not above 0.5.
Then GGUCCGUUCGCGUAAUGGUGACGCGUCUCCCUCCUAAGGAGCAGAGUGUGGGUUCGAGUCCAGUACGGCACG, with not above 0.5; and GGUGCGUUGGAGUAAUGGUAACGCGUCUCCCUCCUAAGGAGAAGACUGCGGGUUCGAGUCCCGUACGGAACG, with not above 0.5.
Then GGUCCGUUGGCGUAAUGGUAACGAGUCUCCCUCCUAAGGAGAAGAAUGCGGGUUCGAGUCCCGUACGGUACG, with 0.774; and GGUCCGUUGGCGUAAUGGUAACGCGUCUCCUUCCUAAGGAGAAGACUCCGGGUUCGAGUCCCGUACCGAACG, with 0.702; and GGUCCAUUGGCGGAAUGGUAACGCGUCUCCCUCCUAAGGAGAAGACUGUGGGUUCAAGUCCCGUACGGAGCG, with not above 0.5.
With GGUCCGUUGGCGUAAUGGUAACGCGUCUCCCUACUAAGGAGAAGACUGGGGGUUCGAGUCCCGCACCGAACG, the yeast fitness was not above 0.5.
Then GGUCCGUUGGGGUAAUGGUUACGGGUCUCCCUCCUAAGGAGAAGACUGCGAGUUCGAGUGCCGUACGCAACG, with not above 0.5; and GGUCCAUUGGCGUAAUGGUGACGCGUCUCCCUCCUAAGGAGAAGACUGCGGGUUCGAGUCCCGUACGGAACG, with 0.61; and GGUCCGUUGGCGUAAUGGUAAUGCGUCUCCCCCCUAAGGAGAAGACUGCCGGUUCGAGUCCCGUACGGAACG, with 0.658.
Then GGUCAGUUGGCGUAAUGGUAACGCGUCUCCCUCCUAAGGAGAAGACUGCGGGUUUGAGUCACGUACGGAACG, with not above 0.5.
Then GGUCCGUUGGGGUAAUGGUAACGCGUCUCCCUCCUAAGGAGAAGACUGAGGGUUCGAGUUCCGUACGCAACG, with not above 0.5; and GGUCCGUUGGCGUAAUGGUAAUGCGUCUCCCCCCUAAGGAGACGACUGCCGGUUCGAGUCCCGUACGGAACG, with not above 0.5; and GGUCCGUUGGCGUAAUGGUAACGCGUCUCCCUACUAAGCAGAAGACUGCGGGUUCGAGUCCCGUACGGAACG, with not above 0.5.
Consider GGUCCGUUGGCGUAAUGGUAACGGGUCUGCGUCCUAAGGAGAAGACUGCGGGUUCGAGUCCCGCACGGAACG, for which the yeast fitness is not above 0.5.
Take GGUCCGUUGGCGUAAUGGUAACGGGUCUCGUUCCAUAGGAGAAAACUGCGGGUUCGAGUCCCCUACGGAACG: the yeast fitness was 0.552.
The figure for GGUCCGUUGGCGUAAUGGUAACGCGUCUCCCUCCUAAGGAGAAGACUGCGGGUUCGAGUUACGUACCGAACG is not above 0.5; for GGUUCGUUGGCGUAAUGGUAACCCGUCUCCCUCCUAAGGAGAAGACUGCGGGUUCGAGUCCCGUACGGAACG it is 0.567; for GGUCCGUUGGCGUAAUGGUAAUGCGUCUCCCUCCUAAGGAGAAGACUGCGGGUUCGAGUCCCGUAUGGAACG it is 0.563.
For the variant GGUCUGUUGGCGUAUUAGUAACGCGUCUCCCUCCUAAGGAGAAGACGGGGGGUUCGAGUGCCGUACGGAUCG, the yeast fitness was not above 0.5.
Take GGUCCGUUGGUGUAAUGGUCACGCGUCUCCCUCCUAAGGAGAAGACUGCGGGUUCGAGUCCCGUACGGACCG: the yeast fitness was 0.667.
On to GGUCCGUUCGCGUAAUGGUGACGCGUCUCCCUCCUAAGGAGCAGAGUGUGGGUUCGAGUCCCGUACGGCACG, for which the yeast fitness amounted to 0.576.
For the variant GGUCCGUUGGCGUAAUGGUAACGCGUCUCCCUCCUAAGGAGAAGACUGCGGGUUCGUGUCCCGUACCGAACG, the yeast fitness is not above 0.5.
Then GGUCCGUUGGCGUAAUGGUAACGCGUCUCCCUCCUAAGGAGAAGACUGCGGGUUCGAGUCGCGUACGGAACG, with 0.556; and GGUCCGUUGGCGUAAUGGUAACGCGUCUUCCUCCUAAGGAGAAGACUGCGGGUUCGAGUCCCGUACGGAACG, with 0.851; and GGUCCGUUGGCGUAAUGGUAACGCGUCUCUCCCCUAAGGAGAAGACUGCGGGUUGGAGUCCCGUACGGAACG, with not above 0.5.
Then GGUUCGUUGGCGUAAUGGUAACGCGUCUCCCUCCUAAGGAGAAGACUGCGGGUUCGAGUCAUGUUCGGCACG, with 0.519; and GGUCCGUUGGGGUAAUGGCGACGUGUCUCCGUCCUAAGGAGAAGACUGCGGGUUCGAGUCCCGUACGGAACG, with not above 0.5.
On to GGUCCGUUGGGGUAAUGGUUACGGGUCUCCCUCCUAAGGAGAAGACUGCGGGUUCGAGUGCCGUACGCAACG, for which the yeast fitness came to 0.518.
Then GGUCAGUUGGCGUAAUGGUAACGCGUCUCCCUCCUAAGGAGAUGACUGCGGGUUUGAGUCCCGUACGAAACG, with not above 0.5; and GGUCCGUUGGCGUAAUGGUAACGCGUCUCCGUCCUAGGGAGAAGACUGCGGGUUCGAGUCCCGUACGGAACG, with 0.605; and GGUUCGUUGGCGUAAUGGUCACGCGUCUCGCUCCUAAGGAGAAGACUGCGGGUUCGAGUCCCGUACGGAACG, with not above 0.5.
Then GGUCCGUUGGAGUAAUGGUAACGAGACUCCCUCCUAAGGAGAACACUGCGGGUUCGAGUCCCGUACGAAACG, with not above 0.5; and GGUCCGUUGGCGUAAUGGUAACGCGUCUCCCUCCUAAGGAGAAGAAUGCGGGUUCGAGUCCCCUACGGAACG, with 0.56; and GGUCUGUUGGCGUAAUGGUAACGCGUCUCCCCCCUAAGGAGAAGACUGCGGGUUUGAGUCCCGUACGGAACG, with 0.581.
With GGUCCGUUGGAGUAAUGGUAACGAGACUCCCUCCUAAGGAGAACACUGCGGGUUCGAGUCCCGUACGGAACG, the yeast fitness is not above 0.5.
Then GGUCCGUUGGCGUAAUGGUAACGCGUCUCACUCCGAAGGAGAAGACUGCGCGUUCGAGUCCCGUACGGAACG, with not above 0.5; and GGUCCGUUGGCGUAAUGGUAAAGCCUCUCCCUUCUAAGGAGAAGACUGCGGGUUCGAGUCCCGUACGGCACG, with not above 0.5; and GGUCCGUUGGCGUAAUGGUAACGAGUCUCCGUCCUAAGGAGAAGACUGCGGGUUCGAGUCCCGUACGGAACG, with not above 0.5.
For GGUCUGUUGGCGUAAUGGUAACGCGUCUCCCUCCUAAGGAGAAGACUGCGGGUUCGAGUCCCGUACGGAACG, the yeast fitness worked out at 0.877.
The figure for GGUCCGUUGGCGUAAUGGUAACGCGUCUCCCUCCUAAGGAGAAGACUGCGGGUUCGAGUCCUGUACGGAACG is 0.863.
The figure for GGUCCGUUGCCGUAAUGGUAACGCGUCUCCCUCCUAAGGAGAAGACUGCGGGUUCGAGUCCCGUACGGACCG is not above 0.5; for GGUCCGUUGGCGUAAUGGUAACGCGUUUCCCUCCUAAGGAGAAGAUUGCGGGUUCGAGUCCCGUACGGAACG it is 0.999; for GGUCCGUUGGGGUAAUGGUAACGCGUCUCCCUCCUAAGGAGAAGACUGCGGGUUCGAGUCCCGUACGGAACG it is 0.703.
The figure for GGUCCGUUGGCGUAAUGGUAAAGCAUCUCCCUCCUAAGGAGAAGACUGCGGGUUCGAGUCCCGUACGGAACG is 0.639; for GGUCCGUUGGGGUAAUGGUAACGCGUCUCCCUCCUAAGGAGAAGACUGCGGGUUCGAGUCCCGUAUGGAACG it is not above 0.5; for GGUCCGUUGGCGUAAUGGUAACGCGUCUCUCUCCUAAGGAGAAGAAUGCGGGUUCGAGUCCCGUACGGAACG it is 0.692.
For the variant GGUCCAUUGGCAUAAUGGUAACGCGUUUCCCUCCUUAGGAGAAGACUGCGGGUUCGAGUGCCGUACGGAACG, the yeast fitness is not above 0.5.

The record behind these values is the RNAGym collection of RNA variant scans (doi:10.1126/science.aae0568).
